Outcome data for one compound are collected here from PubChem BioAssay AID623983 (Vanderbilt High Throughput Screening Facility, 2012).

The test has as its target G protein-activated inward rectifier potassium channel 2 (Homo sapiens) + G protein-activated inward rectifier potassium channel 3 (Homo sapiens) (UniProt P48051+Q92806). Put plainly: activation of GIRK2/3-mediated thallium influx – cell-based, HEK-293 hGIRK2/3, thallium flux, FluoZin-2, concentration-response, dose response (AID 623983). An outline of the steps:
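Repeats: Triplicate wells | System: HEK-293 cells stably expressing human GIRK2/3 channels | Detection: FluoZin-2 fluorescence thallium flux, sampled at 1 Hz | Timing: FluoZin-2 AM loading ~60 min room temperature, compound 4 min pre-thallium | Also added: Tl+ stimulus plus EC20 glutamate | Evaluation: Post-thallium fluorescence slope as % of MPD response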

Active and inactive are the calls of the source. No rule for the calls is given here.

G protein-activated inward rectifier potassium channel 2 (Homo sapiens) + G protein-activated inward rectifier potassium channel 3 (Homo sapiens), sequence (P48051 whole entry, looked up): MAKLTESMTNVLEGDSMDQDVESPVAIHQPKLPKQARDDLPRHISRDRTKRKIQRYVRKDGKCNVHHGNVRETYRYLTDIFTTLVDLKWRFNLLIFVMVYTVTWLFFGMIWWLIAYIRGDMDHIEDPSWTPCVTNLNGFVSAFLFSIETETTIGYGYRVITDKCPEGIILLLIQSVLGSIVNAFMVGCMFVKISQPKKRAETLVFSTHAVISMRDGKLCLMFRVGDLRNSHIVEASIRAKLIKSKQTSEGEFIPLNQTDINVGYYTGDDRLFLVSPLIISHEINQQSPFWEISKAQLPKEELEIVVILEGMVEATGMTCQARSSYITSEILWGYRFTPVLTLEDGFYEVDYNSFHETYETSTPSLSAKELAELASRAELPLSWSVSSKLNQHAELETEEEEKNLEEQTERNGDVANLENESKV
G protein-activated inward rectifier potassium channel 2 (Homo sapiens) + G protein-activated inward rectifier potassium channel 3 (Homo sapiens), sequence (Q92806 whole entry, looked up): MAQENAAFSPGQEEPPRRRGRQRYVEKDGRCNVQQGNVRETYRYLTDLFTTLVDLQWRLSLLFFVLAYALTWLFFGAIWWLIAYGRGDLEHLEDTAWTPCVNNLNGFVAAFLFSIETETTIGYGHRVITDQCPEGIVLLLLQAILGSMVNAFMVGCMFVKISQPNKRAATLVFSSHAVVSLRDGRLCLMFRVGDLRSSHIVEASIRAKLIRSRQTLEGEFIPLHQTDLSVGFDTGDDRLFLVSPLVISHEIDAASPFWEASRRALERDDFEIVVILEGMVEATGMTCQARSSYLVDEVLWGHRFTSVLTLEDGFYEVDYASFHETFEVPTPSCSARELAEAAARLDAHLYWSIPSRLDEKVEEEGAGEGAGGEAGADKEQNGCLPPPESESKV

Regarding `Cc1cc(NC(=O)Nc2ccc(F)c(F)c2)n(-c2ccccc2)n1`, the result was inactive.
